Experimental data published in publication PMC11220656 (JAC-Antimicrobial Resistance, 2024).

Experiments:
E. coli strain pb15 [1] = conditions: strain pb15, blood; ref Basra et al. 15; cited from earlier work
E. coli strain pb3 [2] = conditions: strain pb3, urinary tract infection; ref Basra et al. 15; cited from earlier work
E. coli strain pb5 = conditions: strain pb5, respiratory; ref Basra et al. 15; cited from earlier work
[3] = test system: clinically derived E. coli strains pb3, pb15 and pb35; experiment: Growth inhibition across the clinical strains pb3, pb15 and pb35; format: cell-based, Escherichia coli; conditions: AMP at 40 µM
How it was run: (§1)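 Overnight E. coli clinical isolate cultures in Mueller–Hinton broth (150 rpm, 37°C) diluted 1:100 in MHB, with test peptide at 40 µM or in a 2-fold series from 40 to 5 µM, in triplicate. OD600 read every 30 min for 24 h with continuous shaking. Log-phase linear values were log2-transformed against time, slope taken as growth rate, normalized to a no-peptide control, and compared with wild-type peptide by Student's t test.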

E. coli strain pb3 [4] = experiment: Growth curve inhibition, clinical strain pb3; format: cell-based, Escherichia coli; conditions: for Concentration giving significant growth inhibition of pb3: 2-fold serial dilution 40 to 5 µM, triplicates, compared with WT peptide; for Effect on growth of pb3 (in words): AMP at 40 µM
How it was run: as §1

E. coli strain pb35 = experiment: Growth curve inhibition, clinical strain pb35; format: cell-based, Escherichia coli; conditions: for Effect on growth of pb35 (in words): AMP at 40 µM
How it was run: as §1

E. coli strain pb15 [5] = experiment: Growth curve inhibition, clinical strain pb15; format: cell-based, Escherichia coli; conditions: for Effect on growth of pb15 (in words): AMP at 40 µM
How it was run: as §1

[6] = 2-fold serial dilution 40 to 5 µM, triplicates, compared with WT peptide

Compound	Growth inhibition across all three clinical strains (in words) [3]	Concentration giving significant growth inhibition of pb3 (E. coli strain pb3 [4])	Effect on growth of pb3 (in words) (E. coli strain pb3 [4])	Effect on growth of pb15 (in words) (E. coli strain pb15 [5])	Effect on growth of pb35 (in words) (E. coli strain pb35)	also measured
CC(C)(O/N=C(\C(=O)N[C@@H]1C(=O)N2C(C(=O)[O-])=C(C[n+]3ccccc3)CS[C@H]12)c1csc(N)n1)C(=O)O [CAZ, ceftazidime]						CAZ MIC (E. coli strain pb15 [1]): 128 mg/L; CAZ MIC (E. coli strain pb3 [2]): 4 mg/L; CAZ MIC (E. coli strain pb5): 0.5 mg/L
ILPWLWPWWPWRR [IndoK5L]	equivalent response across all three strains	20 µM				Concentration giving significant growth inhibition of pb35 (E. coli strain pb35; [6]): 20 µM
ILPWKWPWWPWRR [indolicidin, reference compound]						Dose-response of growth inhibition of pb3 (in words) (E. coli strain pb3 [4]; serial dilution 40 to 5 µM): not inhibited across the concentrations tested
ILPWDWPWWPWRR [IndoK5D]	equivalent response across all three strains	20 µM				Concentration giving significant growth inhibition of pb15 (E. coli strain pb15 [5]; [6]): 10 µM
ILPWAWPWWPWRR [IndoK5A]			greater effect	reduced but still significant effect	greater effect	
ILPWCWPWWPWRR [IndoK5C]			greater effect	reduced but still significant effect	greater effect	
